ChEMBL document CHEMBL4431393, “Polar Recognition Group Study of Keap1-Nrf2 Protein-Protein Interaction Inhibitors” (ACS Med Chem Lett, 2016)
In brackets after ≈: the same amount, converted by molar mass.

Experiments:
[1] = Dissociation constant, pKa of the compound by Avdeef-Bucher potentiometric titration method; assay type: physicochemical
[2] = Permeability of the compound at pH 7.4 by PAMPA method; assay type: ADME; conditions: read-out: permeability
Method in brief: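 Effective permeability coefficients (Pe) were determined by a standard parallel artificial membrane permeability assay run on an automated PAMPA instrument. This reads out passive transcellular diffusion.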

[3] = Intrinsic solubility of the compound at pH 7.4 by potentiometric acid-base titration method; assay type: physicochemical; conditions: buffer, read-out: Intrinsic_solubility
[4] = molecular target: Keap1/Nrf2 (Homo sapiens, UniProt Q14145); assay: Inhibition of Keap1 Kelch domain/FITC-9mer Nrf2 (unknown origin) interaction after 30 mins by fluorescence polarization assay; assay type: protein assay
[5] = Partition coefficient, logD of the compound at pH 7.4 by Avdeef-Bucher potentiometric titration method; assay type: physicochemical; conditions: octanol/water

Chain of Keap1/Nrf2 (Q16236 whole entry, the tested form may be a part): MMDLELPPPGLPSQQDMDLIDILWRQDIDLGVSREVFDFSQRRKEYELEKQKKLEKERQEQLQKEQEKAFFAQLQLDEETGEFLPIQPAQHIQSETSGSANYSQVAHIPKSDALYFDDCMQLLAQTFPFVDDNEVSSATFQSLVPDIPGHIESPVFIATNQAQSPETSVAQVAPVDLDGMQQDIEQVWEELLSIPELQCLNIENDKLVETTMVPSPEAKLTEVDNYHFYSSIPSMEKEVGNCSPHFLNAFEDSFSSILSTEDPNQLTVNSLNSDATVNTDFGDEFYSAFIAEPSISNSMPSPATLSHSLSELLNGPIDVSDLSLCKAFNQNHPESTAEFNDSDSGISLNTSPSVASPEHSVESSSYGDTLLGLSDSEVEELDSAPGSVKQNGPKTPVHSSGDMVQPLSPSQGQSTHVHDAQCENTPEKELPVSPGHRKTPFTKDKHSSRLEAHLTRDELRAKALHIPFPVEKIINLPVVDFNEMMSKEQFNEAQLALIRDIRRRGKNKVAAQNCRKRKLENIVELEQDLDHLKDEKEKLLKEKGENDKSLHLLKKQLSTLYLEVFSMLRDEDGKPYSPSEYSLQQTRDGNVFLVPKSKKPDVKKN
Chain of Keap1/Nrf2 (Q14145 whole entry, the tested form may be a part): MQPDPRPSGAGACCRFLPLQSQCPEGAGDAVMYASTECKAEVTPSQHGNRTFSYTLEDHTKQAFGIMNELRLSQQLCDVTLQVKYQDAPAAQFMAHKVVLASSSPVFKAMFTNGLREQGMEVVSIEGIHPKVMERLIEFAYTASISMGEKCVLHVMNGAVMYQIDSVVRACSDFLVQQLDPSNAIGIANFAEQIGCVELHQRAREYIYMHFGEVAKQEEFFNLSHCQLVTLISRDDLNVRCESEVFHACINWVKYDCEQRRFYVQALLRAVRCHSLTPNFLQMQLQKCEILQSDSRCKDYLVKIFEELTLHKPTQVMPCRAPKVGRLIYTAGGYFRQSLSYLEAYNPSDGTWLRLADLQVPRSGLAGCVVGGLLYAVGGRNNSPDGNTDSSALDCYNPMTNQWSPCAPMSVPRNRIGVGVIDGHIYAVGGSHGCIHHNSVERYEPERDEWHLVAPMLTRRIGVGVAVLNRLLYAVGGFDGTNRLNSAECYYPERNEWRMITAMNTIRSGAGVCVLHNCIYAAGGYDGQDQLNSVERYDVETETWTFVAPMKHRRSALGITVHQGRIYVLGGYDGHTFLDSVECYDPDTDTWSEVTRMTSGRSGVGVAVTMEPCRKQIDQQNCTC

Row | SMILES | pKa [1] | Papp [2] | solubility [3] | IC50 [4] | logD [5]
1 | CC(=O)Nc1ccc(S(=O)(=O)N(CC(=O)O)c2ccc(N(CC(=O)O)S(=O)(=O)c3ccc(NC(C)=O)cc3)c3ccccc23)cc1 | 4.79 | 0.265 ×10⁻⁶ cm/s | 5000 µg/mL (≈ 7480 µM) |  | 
2 | CC(=O)Nc1ccc(S(=O)(=O)N(CC(=O)NO)c2ccc(N(CC(=O)NO)S(=O)(=O)c3ccc(NC(C)=O)cc3)c3ccccc23)cc1 | 8.12 |  | 942 µg/mL (≈ 1350 µM) | 2.6 µM | 2.87
3 | CC(=O)Nc1ccc(S(=O)(=O)N(CC#N)c2ccc(N(CC#N)S(=O)(=O)c3ccc(NC(C)=O)cc3)c3ccccc23)cc1 | 10.5 |  | 14.1 µg/mL (≈ 22.4 µM) | > 50 µM | 4.65
4 | CC(=O)Nc1ccc(S(=O)(=O)N(Cc2c[nH]nn2)c2ccc(N(Cc3c[nH]nn3)S(=O)(=O)c3ccc(NC(C)=O)cc3)c3ccccc23)cc1 | 9.67 |  | 698 µg/mL (≈ 976 µM) | 0.609 µM | 3.01
5 | CC(=O)Nc1ccc(S(=O)(=O)N(CCO)c2ccc(N(CCO)S(=O)(=O)c3ccc(NC(C)=O)cc3)c3ccccc23)cc1 | 10.8 |  | 655 µg/mL (≈ 1020 µM) | > 50 µM | 2.99
6 | CC(=O)Nc1ccc(S(=O)(=O)N(Cc2nn[nH]n2)c2ccc(N(Cc3nn[nH]n3)S(=O)(=O)c3ccc(NC(C)=O)cc3)c3ccccc23)cc1 | 5.12 | 42.3 ×10⁻⁶ cm/s | 3500 µg/mL (≈ 4880 µM) |  | 2.31
7 | COC(=O)CN(c1ccc(N(CC(=O)OC)S(=O)(=O)c2ccc(NC(C)=O)cc2)c2ccccc12)S(=O)(=O)c1ccc(NC(C)=O)cc1 | 10.5 |  | 36.4 µg/mL (≈ 52.2 µM) | > 50 µM | 3.91
8 | C#CCN(c1ccc(N(CC#C)S(=O)(=O)c2ccc(NC(C)=O)cc2)c2ccccc12)S(=O)(=O)c1ccc(NC(C)=O)cc1 | 10.7 |  | 11.2 µg/mL (≈ 17.8 µM) | > 50 µM | 4.75
9 | CC(=O)Nc1ccc(S(=O)(=O)N(CC(N)=O)c2ccc(N(CC(N)=O)S(=O)(=O)c3ccc(NC(C)=O)cc3)c3ccccc23)cc1 | 9.8 |  | 388 µg/mL (≈ 583 µM) | > 50 µM | 3.21
